Assay outcomes from PubChem BioAssay.
Most compounds without a hit are left out; they make up all but 2.5% or so of the library.
MEKK3 PB1 HTS = modulators of MEKK3-MEK5 PB1 binding, primary screen, biochemical, wildtype MEKK3, multiplex bead flow cytometry, Alexa488-MEK5. bead-based flow cytometry, Alexa488-MEK5 binding to MEKK3; actives lie on both sides; 0 = blocked by unlabeled MEK5, 100 = vehicle. binding response (% of control), % at 10 µM. 290,000 tested, 1.4% active. AID 1529, 2009;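 active means binding response more than 3 SD above or below the average of its plate-row segment, actives on both sides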;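 further: Alexa488 bead fluorescence after subtracting the streptavidin-only scavenger bead signal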
MEKK2 mut-MEK5 = MEK5 binding signal on mutant MEKK2 PB1, primary screen, biochemical, multiplex bead flow cytometry, Alexa488-MEK5 | Alexa488-MEK5 binding to MEKK2 mutant | percent response, % at 10 µM | 290,000 tested, 0.35% active | AID 1530, 2009; in the data active means percent response above about 24%, passing the limit was not always enough
T cell HTS = modulators of CD8 T cell-vesicle binding, primary screen, mouse 2C CD8+ T cells, flow cytometry. 2C CD8+ T cell-vesicle binding; stronger effect = lower value. 330,000 tested, 0.068% active. response (vesicle binding), % at 7 µM;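 active means response, share of CD8 T cells binding vesicles, and their 90th percentile fluorescence all below set limits, cut at about 80% in these data, passing the limit was not always enough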;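 further: values below 100% mean blocked vesicle binding to the CD8+ T cells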
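Also added: QL9-peptide-loaded Drosophila micro-vesicles bearing Ld, ICAM-1 and B7-1; Test system: purified 2C TCR transgenic mouse naive CD8+ T cells; Measured by: cytometric PE anti-B7-1 and Alexa647 anti-CD8 signals after 1% paraformaldehyde fixation; Timing: binding step 1.5 h, 37 °C, antibody labelling 20 min, ice.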
UCH37 DUB inh = inhibitors of human UCH37 deubiquitinase, primary screen, biochemical, Ub-AMC cleavage, fluorescence; Ubiquitin carboxyl-terminal hydrolase isozyme L5 (Homo sapiens), Q9Y5K5; purified proteasome/UCH37; inhibition, % (no concentration beside the values); 330,000 tested, 0.33% active;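 active means mean inhibition over replicate wells above about 20%, limit read from the data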;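 further: 0% = compound-free wells with enzyme and 100% = wells lacking proteasome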
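Assay system: Proteasome-bound UCH37. Buffer or medium: pH 7.4 Tris-HCl (50 mM) with ovalbumin, ATP-MgCl2, DTT. Incubation: 30 min preincubation with enzyme, 25 min cleavage at room temperature. Measured by: fluorescence, ex 355 nm, em 460 nm. Read-out basis: percent inhibition. Control set: wells without proteasome as full block, compound-free enzyme plus substrate as uninhibited.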
Rce1 inh = yeast Rce1p protease inhibitors, primary screen, biochemical, fluorescence, cell-free homogeneous; yeast membranes, quenched prenylated peptide cleavage fluorescence; calls only; AID 2563, 2010; CAAX prenyl protease 2 (Saccharomyces cerevisiae (strain ATCC 204508 / S288c)), Q03530; 290,000 tested, 0.27% active;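 active means fall in fluorescence gain of 50% or more versus controls, with final raw signal at or below 3038400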;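 further: plate controls were neutral control wells for no effect and wells lacking membranes for full effect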
Target sequence (Q03530 whole entry, looked up): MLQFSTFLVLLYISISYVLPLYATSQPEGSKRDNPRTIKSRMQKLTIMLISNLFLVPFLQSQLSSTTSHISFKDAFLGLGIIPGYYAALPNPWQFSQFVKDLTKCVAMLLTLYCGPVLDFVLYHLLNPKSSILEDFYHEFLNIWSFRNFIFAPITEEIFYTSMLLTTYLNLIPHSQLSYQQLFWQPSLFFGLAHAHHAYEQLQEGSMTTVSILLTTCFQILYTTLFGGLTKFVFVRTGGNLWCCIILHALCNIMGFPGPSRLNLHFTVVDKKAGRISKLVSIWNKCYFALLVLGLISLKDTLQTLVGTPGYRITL
MEKK2 WT-MEK5 = modulators of MEK5 binding to wildtype MEKK2, primary screen, biochemical, multiplex bead flow cytometry, Alexa488-MEK5; Mitogen-activated protein kinase kinase kinase 2 (Homo sapiens), Q9Y2U5; Alexa488-MEK5 binding to MEKK2 WT; actives lie on both sides; binding response (% of control), % at 10 µM; 290,000 tested, 1.1% active; AID 1531, 2009; in the data active means binding response below about 67% or above about 130%
MEKK2wt confirm = modulators of MEK5 binding to wildtype MEKK2, confirmation, biochemical, single concentration, multiplex bead flow cytometry; 5,900 tested, 2.4% active; shares compounds with MEKK3 PB1 HTS; Alexa488-MEK5 binding to MEKK2 WT; actives lie on both sides; binding response (% of control), % at 10 µM; AID 1892, 2009; in the data active means binding response below about 16% or above about 210%; inactive means in between
MEKK2mut confirm = mutant MEKK2 PB1-MEK5 binding signal retest – biochemical, single concentration, multiplex bead flow cytometry, confirmation. shares compounds with MEKK3 PB1 HTS. Alexa488-MEK5 binding to MEKK2 mutant. percent response, % at 10 µM. 5,900 tested, 2% active; in the data active means percent response mostly above about 71%, no sharp cut-off; inactive means mostly below about 38%;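 further: higher means compound restores mutant binding toward wildtype level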
MEKK3 confirm = MEKK3 wild-type PB1 binding to MEK5, inhibitors, confirmation, biochemical, bead multiplex flow cytometry, single concentration, wildtype. shares compounds with MEKK3 PB1 HTS. AID 1894, 2009. 5,900 tested, 1.8% active. Alexa488-MEK5 binding to MEKK3; stronger effect = lower value. binding response (% of control), % at 10 µM;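 active means binding response below 72% of control, or above a set upper limit, though filed actives all read lower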;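 further: 100% = DMSO only wells and 0% = binding blocked by excess unlabeled MEK5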
* hit, by the source's call; i = inactive; . = not tested or not shown; [ ] = dose if it differs, or a comment.

SMILES	MEKK3 PB1 HTS	MEKK2 mut-MEK5	T cell HTS	UCH37 DUB inh	Rce1 inh	MEKK2 WT-MEK5	MEKK2wt confirm	MEKK2mut confirm	MEKK3 confirm
Nc1nnnn1N=Cc1ccc(Cl)c([N+](=O)[O-])c1	.	.	.	0	.	.	.	.	.
COC(=O)c1cc(C(=O)c2ccccc2)n2c(=O)c(=CN(C)C)sc12	.	.	.	-1	.	.	.	.	.
N#CCCSCc1ccc2oc(C(=O)O)cc2c1	2.0*[inhibitor]	-45	761	-1	i	0.0*[inhibitor]	109	9	109
COc1ccc(NC(=O)Nc2nc3c(s2)CCCC3)cc1	136*	2	86	0	i	109	107	11	105
COc1ccc(NS(=O)(=O)c2cc(NC(=O)Cc3c(F)cccc3Cl)ccc2OC)cc1	.	.	468	2	.	.	.	.	.
c1ccc2c(c1)OC(CCCN1CCCCC1)c1ccccc1S2 (stereo not given)	106	27*	503	4	i	141*	138	21	107
CCOC(=O)/C(C#N)=C\c1ccc(CC)s1	99	1	239	8	i	102	.	.	.
COc1ccc(C2CC(c3cccs3)=NN2S(=O)(=O)c2ccc(C)cc2)cc1 (stereo not given)	118	11	136	3	i	126	.	.	.
Cc1c(NC(=S)NN=Cc2ccc(Br)cc2)c(=O)n(-c2ccccc2)n1C	.	.	.	7	.	.	.	.	.
CNC(=S)N/N=C1\C(=O)c2cccc3cccc1c23	95	-3	181	3	i	99	.	.	.
O=C(NN=Cc1ccc(O)cc1)c1cccc(C(F)(F)F)c1	.	.	.	9	.	.	.	.	.
CCC(=O)N1CC2(C)CN(C(=O)CC)CC(C)(C1)C2	129*	8	982	1	i	122	100	-3	101
Cc1cc(C)nc(NNC(=O)c2ccccc2O)n1	129*	1	426	-2	i	111	104	3	103
N/C(=N\OS(=O)(=O)c1ccccc1)c1cccnc1	130*	0	236	6	.	106	109	7	108
CC(/C=C/c1ccc(OCc2ccccc2)cc1)=NO	.	.	.	6	.	.	.	.	.
O=C(Nc1ccccc1)C(c1ccccc1)C1CCCC1 (stereo not given)	148*	0	.	0	i	104	107	10	105
Cc1noc(NC(=O)c2cccc(Cl)c2Cl)c1C#N	73*[inhibitor]	-2	204	1	i	85	100	1	101
CCN(CC)CCCN(C(=O)c1ccco1)c1nc(-c2ccc(C)cc2)cs1	105	-1	i	5	i	135	.	.	.
CN1CCN(c2c(C=NO)c3ccccc3n2C)CC1	.	.	.	1	.	.	.	.	.
CN(C)c1ccc(C(=O)n2nnc3ccccc32)cc1	1.0*[inhibitor]	-24	266	-12	i	-7.0*[inhibitor]	103	2	102
